Measured values as given in ChEMBL document CHEMBL2176911 (J Med Chem, 2012).
Calls of active or inactive are those of the source. The rule behind the calls is not given here.

What was measured:
[1] = target: Dual specificity protein kinase CLK4 (Mus musculus, UniProt O35493); assay: Inhibition of mouse recombinant GST-tagged CLK4 expressed in Escherichia coli using GRSRSRSRSRSR as substrate and [gamma33P]ATP after 30 mins by scintillation counting
[2] = Inhibition of pig […] isolated from brain using RRKHAAIGpSAYSITA as substrate and [gamma33P]ATP after 30 mins by scintillation couting; set-up: species or system Sus scrofa
Procedure, shortened: (§1)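 Panel of purified kinases (recombinant from several species plus native enzymes), each assayed radiometrically over a range of inhibitor concentrations; IC50 in μM calculated from the dose-response curves.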

Plasmodium falciparum = assay: Inhibition of Plasmodium falciparum recombinant GSK3 expressed in Escherichia coli using YRRAAVPPSPSLSRHSSPHQ-phosphoS-EDEEE as substrate and [gamma33P]ATP at 10 uM after 30 mins by scintillation counting
[3] = target: T1, Dual specificity tyrosine-phosphorylation-regulated kinase 4 (Homo sapiens, UniProt Q9NR20); assay: Inhibition of human recombinant GST-tagged DYRK4 expressed in Escherichia coli using GRSRSRSRSRSR as substrate and [gamma33P]ATP after 30 mins by scintillation counting
T1 sequence (Q9NR20 whole entry): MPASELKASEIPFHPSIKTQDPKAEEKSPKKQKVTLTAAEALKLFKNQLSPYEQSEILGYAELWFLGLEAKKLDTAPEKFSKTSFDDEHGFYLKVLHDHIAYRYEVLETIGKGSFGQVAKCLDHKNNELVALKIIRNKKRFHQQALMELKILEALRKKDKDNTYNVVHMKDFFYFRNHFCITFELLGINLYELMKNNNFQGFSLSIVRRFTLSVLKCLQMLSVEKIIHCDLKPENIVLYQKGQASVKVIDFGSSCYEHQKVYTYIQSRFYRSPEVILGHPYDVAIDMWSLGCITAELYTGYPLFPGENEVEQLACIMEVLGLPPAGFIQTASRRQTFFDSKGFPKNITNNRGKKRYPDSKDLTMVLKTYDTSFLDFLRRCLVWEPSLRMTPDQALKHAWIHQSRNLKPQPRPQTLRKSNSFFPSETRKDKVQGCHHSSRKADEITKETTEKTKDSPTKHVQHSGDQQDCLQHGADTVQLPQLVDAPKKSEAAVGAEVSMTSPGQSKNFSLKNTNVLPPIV

[4] = target: Glycogen synthase kinase-3 alpha (Homo sapiens, UniProt P49840); assay: Inhibition of human recombinant GSK3alpha expressed in insect cells using YRRAAVPPSPSLSRHSSPHQ-phosphoS-EDEEE as substrate and [gamma33P]ATP after 30 mins by scintillation counting
Glycogen synthase kinase-3 alpha, sequence (P49840 whole entry): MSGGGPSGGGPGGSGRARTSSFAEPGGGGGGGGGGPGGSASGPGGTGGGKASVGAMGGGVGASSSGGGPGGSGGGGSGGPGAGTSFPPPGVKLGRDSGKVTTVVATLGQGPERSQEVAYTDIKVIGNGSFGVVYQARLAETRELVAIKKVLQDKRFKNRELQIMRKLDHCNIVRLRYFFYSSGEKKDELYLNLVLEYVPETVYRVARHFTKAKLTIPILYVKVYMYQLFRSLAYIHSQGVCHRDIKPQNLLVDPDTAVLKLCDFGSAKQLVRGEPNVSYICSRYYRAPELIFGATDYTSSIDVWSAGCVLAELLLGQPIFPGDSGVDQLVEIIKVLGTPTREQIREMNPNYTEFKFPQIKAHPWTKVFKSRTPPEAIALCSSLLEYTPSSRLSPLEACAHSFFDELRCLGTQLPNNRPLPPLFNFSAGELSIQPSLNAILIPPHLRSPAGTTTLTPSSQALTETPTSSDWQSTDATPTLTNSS

[5] = target: Dual specificity protein kinase CLK3 (Homo sapiens, UniProt P49761); assay: Binding affinity to CLK3
[6] = target: Dual specificity tyrosine-phosphorylation-regulated kinase 3 (Homo sapiens, UniProt O43781); assay: Inhibition of human recombinant GST-tagged DYRK3 expressed in Escherichia coli using GRSRSRSRSRSR as substrate and [gamma33P]ATP after 30 mins by scintillation counting
Dual specificity tyrosine-phosphorylation-regulated kinase 3, sequence (O43781 whole entry): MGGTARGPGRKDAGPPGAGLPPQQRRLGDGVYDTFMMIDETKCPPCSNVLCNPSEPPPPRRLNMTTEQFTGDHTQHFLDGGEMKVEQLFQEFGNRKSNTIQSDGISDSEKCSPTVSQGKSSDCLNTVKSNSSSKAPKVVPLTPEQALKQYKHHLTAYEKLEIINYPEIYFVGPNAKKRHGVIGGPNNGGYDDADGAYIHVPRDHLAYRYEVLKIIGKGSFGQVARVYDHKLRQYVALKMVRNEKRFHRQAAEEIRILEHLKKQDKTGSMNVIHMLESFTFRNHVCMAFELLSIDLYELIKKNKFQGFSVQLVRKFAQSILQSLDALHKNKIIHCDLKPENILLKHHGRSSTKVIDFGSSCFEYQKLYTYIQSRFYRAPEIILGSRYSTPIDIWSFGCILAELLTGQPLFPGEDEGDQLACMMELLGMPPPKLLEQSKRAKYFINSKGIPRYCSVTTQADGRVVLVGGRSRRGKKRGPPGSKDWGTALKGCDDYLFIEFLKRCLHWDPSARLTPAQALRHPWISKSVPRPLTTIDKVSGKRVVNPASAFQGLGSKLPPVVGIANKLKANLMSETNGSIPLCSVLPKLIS

[7] = target: Cyclin-dependent kinase 2/cyclin A (Homo sapiens, UniProt P24941); assay: Inhibition of CDK2/cyclin A using [gamma33P]ATP after 30 mins by scintillation counting; assay type: protein-complex assay; procedure, shortened: as §1
[8] = target: Glycogen synthase kinase-3 beta (Homo sapiens, UniProt P49841); assay: Inhibition of human recombinant GSK3beta expressed in insect cells using YRRAAVPPSPSLSRHSSPHQ-phosphoS-EDEEE as substrate and [gamma33P]ATP after 30 mins by scintillation counting
[9] = target: Dual specificity protein kinase CLK2 (Mus musculus, UniProt O35491); assay: Inhibition of mouse recombinant GST-tagged CLK2 expressed in Escherichia coli using GRSRSRSRSRSR as substrate and [gamma33P]ATP after 30 mins by scintillation counting; procedure, shortened: as §1
[10] = target: T2, Dual specificity tyrosine-phosphorylation-regulated kinase 2 (Homo sapiens) (UniProt Q92630); assay: Binding affinity to DYRK2
T2 sequence (whole entry): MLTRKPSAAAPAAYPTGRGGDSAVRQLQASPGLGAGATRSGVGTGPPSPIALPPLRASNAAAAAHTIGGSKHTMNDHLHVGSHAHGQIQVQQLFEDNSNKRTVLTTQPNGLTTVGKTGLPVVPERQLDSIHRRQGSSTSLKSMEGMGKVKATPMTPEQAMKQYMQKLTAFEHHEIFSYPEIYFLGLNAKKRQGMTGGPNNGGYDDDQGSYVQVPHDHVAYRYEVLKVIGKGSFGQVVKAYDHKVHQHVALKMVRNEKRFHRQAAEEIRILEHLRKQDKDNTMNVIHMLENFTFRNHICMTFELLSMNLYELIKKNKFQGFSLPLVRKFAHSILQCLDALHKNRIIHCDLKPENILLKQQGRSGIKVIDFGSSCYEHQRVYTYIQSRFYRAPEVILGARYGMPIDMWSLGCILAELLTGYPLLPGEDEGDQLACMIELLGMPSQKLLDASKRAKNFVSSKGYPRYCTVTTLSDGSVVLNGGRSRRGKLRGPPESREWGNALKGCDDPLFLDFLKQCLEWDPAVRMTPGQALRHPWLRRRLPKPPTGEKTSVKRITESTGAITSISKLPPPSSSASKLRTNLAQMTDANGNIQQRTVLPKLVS

[11] = target: Dual specificity protein kinase CLK4 (Homo sapiens, UniProt Q9HAZ1); assay: Binding affinity to CLK4
Dual specificity protein kinase CLK4 (Homo sapiens, UniProt Q9HAZ1), sequence (Q9HAZ1 whole entry, looked up): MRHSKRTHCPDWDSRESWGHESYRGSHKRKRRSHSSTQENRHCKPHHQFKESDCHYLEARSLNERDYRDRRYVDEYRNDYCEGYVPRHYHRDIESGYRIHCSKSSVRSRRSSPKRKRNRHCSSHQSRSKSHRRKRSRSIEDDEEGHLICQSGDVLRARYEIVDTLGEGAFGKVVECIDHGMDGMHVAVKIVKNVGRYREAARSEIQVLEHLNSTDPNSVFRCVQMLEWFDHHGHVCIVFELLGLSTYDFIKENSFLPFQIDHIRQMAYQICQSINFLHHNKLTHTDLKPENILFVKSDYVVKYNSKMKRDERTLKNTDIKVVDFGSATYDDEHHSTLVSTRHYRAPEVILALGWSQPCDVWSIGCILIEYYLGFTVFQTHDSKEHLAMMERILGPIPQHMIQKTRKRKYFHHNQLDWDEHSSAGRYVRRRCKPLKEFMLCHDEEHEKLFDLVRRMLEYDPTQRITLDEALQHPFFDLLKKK

[12] = Inhibition of starfish CDK1/cyclin B using histone H1 as substrate and [gamma33P]ATP after 30 mins by scintillation counting; set-up: species or system Asteroidea; procedure, shortened: as §1
[13] = target: Glycogen synthase kinase-3 (Sus scrofa, UniProt B2LUN4+I6LNT8); assay: Inhibition of pig GSK3alpha/beta isolated from brain using YRRAAVPPSPSLSRHSSPHQ-phosphoS-EDEEE as substrate and [gamma33P]ATP after 30 mins by scintillation counting; procedure, shortened: as §1
Leishmania major = assay: Inhibition of Leishmania major recombinant CK1 expressed in Escherichia coli using RRKHAAIGpSAYSITA as substrate and [gamma33P]ATP at 10 uM after 30 mins by scintillation counting
[14] = target: Dual specificity tyrosine-phosphorylation-regulated kinase 2 (Homo sapiens, UniProt Q92630); assay: Inhibition of human recombinant GST-tagged DYRK2 expressed in Escherichia coli using GRSRSRSRSRSR as substrate and [gamma33P]ATP after 30 mins by scintillation counting
[15] = target: Cyclin-dependent kinase 7/ cyclin H (Homo sapiens, UniProt P50613); assay: Inhibition of human recombinant CDK7/cyclin H expressed in insect cell using YSPTSPSYSPTSPSYSPTSPSKKKK as substrate and [gamma33P]ATP after 30 mins by scintillation counting; procedure, shortened: as §1
Cyclin-dependent kinase 7/ cyclin H, sequence (P51946 whole entry): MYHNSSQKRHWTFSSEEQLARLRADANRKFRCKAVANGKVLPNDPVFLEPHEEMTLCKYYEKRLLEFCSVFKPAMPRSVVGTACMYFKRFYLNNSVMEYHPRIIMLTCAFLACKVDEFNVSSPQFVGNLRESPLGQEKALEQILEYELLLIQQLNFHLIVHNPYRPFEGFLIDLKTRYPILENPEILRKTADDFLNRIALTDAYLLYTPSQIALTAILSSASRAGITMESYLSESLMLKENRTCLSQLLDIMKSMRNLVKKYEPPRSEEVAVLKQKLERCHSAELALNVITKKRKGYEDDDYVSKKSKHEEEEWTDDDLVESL
Cyclin-dependent kinase 7/ cyclin H, sequence (P50613 whole entry): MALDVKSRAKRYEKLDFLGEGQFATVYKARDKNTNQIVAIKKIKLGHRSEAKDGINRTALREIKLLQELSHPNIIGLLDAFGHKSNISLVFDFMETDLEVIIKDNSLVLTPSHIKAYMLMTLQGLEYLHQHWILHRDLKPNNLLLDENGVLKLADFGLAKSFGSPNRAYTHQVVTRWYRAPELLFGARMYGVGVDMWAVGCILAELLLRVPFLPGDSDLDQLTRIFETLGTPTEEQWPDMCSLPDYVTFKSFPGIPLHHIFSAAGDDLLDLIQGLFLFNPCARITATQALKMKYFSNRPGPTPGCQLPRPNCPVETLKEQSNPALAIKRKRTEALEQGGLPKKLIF

[16] = target: Serine/threonine-protein kinase pim-1 (Homo sapiens, UniProt P11309); assay: Inhibition of human recombinant PIM1 expressed in Escherichia coli using histone H1 as substrate and [gamma33P]ATP after 30 mins by scintillation counting
Serine/threonine-protein kinase pim-1, sequence (P11309 whole entry): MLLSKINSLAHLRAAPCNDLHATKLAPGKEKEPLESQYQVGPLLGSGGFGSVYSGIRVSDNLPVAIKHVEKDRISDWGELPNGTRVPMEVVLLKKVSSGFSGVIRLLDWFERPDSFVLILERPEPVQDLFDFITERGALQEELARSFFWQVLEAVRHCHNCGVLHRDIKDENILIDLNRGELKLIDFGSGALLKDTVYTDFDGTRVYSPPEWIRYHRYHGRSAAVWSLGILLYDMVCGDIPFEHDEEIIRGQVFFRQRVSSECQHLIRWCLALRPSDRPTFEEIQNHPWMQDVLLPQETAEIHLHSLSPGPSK

CDK9/cyclin T1 = CDK9/cyclin T1 (Homo sapiens, UniProt P50750); assay: Inhibition of human recombinant CDK9/cyclin T expressed in insect cell using YSPTSPSYSPTSPSYSPTSPSKKKK as substrate and [gamma33P]ATP after 30 mins by scintillation counting; procedure, shortened: as §1
CDK9/cyclin T1, sequence (O60563 whole entry, the tested form may be a part): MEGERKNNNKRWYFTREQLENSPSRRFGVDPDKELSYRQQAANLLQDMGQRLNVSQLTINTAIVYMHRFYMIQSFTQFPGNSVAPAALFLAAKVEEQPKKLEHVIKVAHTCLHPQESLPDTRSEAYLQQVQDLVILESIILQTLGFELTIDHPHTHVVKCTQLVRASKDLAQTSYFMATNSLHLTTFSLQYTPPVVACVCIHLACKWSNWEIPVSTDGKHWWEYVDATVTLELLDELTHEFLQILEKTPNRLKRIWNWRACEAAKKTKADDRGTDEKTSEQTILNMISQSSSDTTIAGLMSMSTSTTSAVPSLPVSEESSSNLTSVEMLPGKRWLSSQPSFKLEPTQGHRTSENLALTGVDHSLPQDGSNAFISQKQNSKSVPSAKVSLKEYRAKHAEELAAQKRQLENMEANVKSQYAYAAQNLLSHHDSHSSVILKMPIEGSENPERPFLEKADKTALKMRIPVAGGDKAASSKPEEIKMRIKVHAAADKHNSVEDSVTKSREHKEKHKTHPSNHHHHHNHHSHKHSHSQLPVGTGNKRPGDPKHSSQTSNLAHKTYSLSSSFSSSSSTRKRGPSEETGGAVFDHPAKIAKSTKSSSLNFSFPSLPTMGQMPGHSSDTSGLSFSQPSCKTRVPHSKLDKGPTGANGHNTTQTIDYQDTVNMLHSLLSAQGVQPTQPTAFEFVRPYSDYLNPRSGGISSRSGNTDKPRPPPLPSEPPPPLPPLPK
CDK9/cyclin T1, sequence (P50750 whole entry, the tested form may be a part): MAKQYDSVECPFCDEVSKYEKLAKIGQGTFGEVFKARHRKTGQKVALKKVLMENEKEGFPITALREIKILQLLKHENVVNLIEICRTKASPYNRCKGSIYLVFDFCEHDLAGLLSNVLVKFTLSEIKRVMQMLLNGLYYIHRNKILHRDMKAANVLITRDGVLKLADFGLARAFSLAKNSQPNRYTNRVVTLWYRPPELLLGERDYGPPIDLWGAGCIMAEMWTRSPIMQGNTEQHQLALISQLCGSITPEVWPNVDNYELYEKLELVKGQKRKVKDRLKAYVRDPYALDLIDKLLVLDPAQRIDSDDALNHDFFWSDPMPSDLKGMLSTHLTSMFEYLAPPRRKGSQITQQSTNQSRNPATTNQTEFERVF

[17] = target: T3, Dual specificity tyrosine-phosphorylation-regulated kinase 1A (Rattus norvegicus, UniProt Q63470); assay: Inhibition of rat recombinant C-terminal truncated GST-tagged DYRK1A expressed in Escherichia coli using GRSRSRSRSRSR as substrate and [gamma33P]ATP after 30 mins by scintillation counting
[18] = target: Dual specificity protein kinase CLK1 (Mus musculus, UniProt P22518); assay: Inhibition of mouse recombinant GST-tagged CLK1 expressed in Escherichia coli using GRSRSRSRSRSR as substrate and [gamma33P]ATP after 30 mins by scintillation counting; procedure, shortened: as §1
[19] = target: Dual specificity protein kinase CLK3 (Mus musculus, UniProt O35492); assay: Inhibition of mouse recombinant GST-tagged CLK3 expressed in Escherichia coli using GRSRSRSRSRSR as substrate and [gamma33P]ATP after 30 mins by scintillation counting; procedure, shortened: as §1
Dual specificity protein kinase CLK3 (Mus musculus, UniProt O35492), sequence (O35492 whole entry): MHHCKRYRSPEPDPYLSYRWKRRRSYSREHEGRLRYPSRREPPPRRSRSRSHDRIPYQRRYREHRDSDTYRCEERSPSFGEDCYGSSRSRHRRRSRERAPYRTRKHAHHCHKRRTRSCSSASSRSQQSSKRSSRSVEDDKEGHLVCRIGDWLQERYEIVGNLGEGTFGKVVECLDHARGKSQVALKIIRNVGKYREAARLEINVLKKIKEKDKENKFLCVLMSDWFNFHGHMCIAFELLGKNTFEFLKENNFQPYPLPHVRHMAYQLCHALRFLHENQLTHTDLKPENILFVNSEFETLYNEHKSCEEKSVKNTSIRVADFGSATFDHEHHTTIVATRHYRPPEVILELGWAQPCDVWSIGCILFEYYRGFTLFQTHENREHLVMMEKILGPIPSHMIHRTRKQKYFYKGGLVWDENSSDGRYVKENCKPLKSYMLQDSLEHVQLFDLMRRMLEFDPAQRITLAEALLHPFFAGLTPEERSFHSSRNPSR

[20] = target: Casein kinase II (Homo sapiens) (UniProt P67870+P68400+P19784); assay: Inhibition of human recombinant CK2 using RRREDEESDDEE as substrate and [gamma33P]ATP at 10 uM after 30 mins by scintillation counting; assay type: protein-complex assay
[21] = target: Dual specificity protein kinase CLK1 (Homo sapiens) (UniProt P49759); assay: Binding affinity to CLK1
[22] = target: Mitogen-activated protein kinase 1 (Rattus norvegicus, UniProt P63086); assay: Inhibition of rat recombinant ERK2 using Ets1 as substrate and [gamma33P]ATP as substrate after 30 mins by scintillation counting; procedure, shortened: as §1
Mitogen-activated protein kinase 1, sequence (P63086 whole entry): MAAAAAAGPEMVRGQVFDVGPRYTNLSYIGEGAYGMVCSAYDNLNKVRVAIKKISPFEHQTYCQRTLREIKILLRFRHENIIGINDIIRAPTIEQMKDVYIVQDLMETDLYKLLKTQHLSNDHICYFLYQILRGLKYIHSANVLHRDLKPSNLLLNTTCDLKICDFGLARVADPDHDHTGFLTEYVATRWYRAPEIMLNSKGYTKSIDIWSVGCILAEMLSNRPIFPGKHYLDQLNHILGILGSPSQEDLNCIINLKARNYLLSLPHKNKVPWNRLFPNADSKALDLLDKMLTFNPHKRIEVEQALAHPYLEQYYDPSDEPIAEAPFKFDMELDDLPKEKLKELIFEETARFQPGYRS

[23] = target: T3, Dual specificity tyrosine-phosphorylation-regulated kinase 1A; assay: Inhibition of rat DYRK1A isolated from brain using KKISGRLSPIMTEQ as substrate and [gamma33P]ATP after 30 mins by scintillation counting

Dual specificity protein kinase CLK4 (Mus musculus, UniProt O35493), sequence (O35493 whole entry): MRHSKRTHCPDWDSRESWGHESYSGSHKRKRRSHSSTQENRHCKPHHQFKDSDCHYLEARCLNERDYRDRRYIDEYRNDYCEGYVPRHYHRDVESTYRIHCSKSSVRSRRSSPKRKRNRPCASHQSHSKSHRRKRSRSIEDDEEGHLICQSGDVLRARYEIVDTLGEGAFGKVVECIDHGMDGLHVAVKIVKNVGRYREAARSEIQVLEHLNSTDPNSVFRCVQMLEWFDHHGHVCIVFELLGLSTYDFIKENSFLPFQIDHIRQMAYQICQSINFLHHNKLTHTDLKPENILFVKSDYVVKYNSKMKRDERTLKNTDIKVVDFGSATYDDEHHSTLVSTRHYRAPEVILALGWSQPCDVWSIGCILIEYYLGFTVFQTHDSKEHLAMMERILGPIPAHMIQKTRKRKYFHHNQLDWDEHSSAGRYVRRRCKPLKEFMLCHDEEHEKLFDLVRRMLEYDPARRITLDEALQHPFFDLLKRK

For `CN1C(=O)/C(=C/c2ccc3c(c2)OCO3)N=C1N` [LEUCETTAMINE B], the IC50 [1] was 0.15 µM, the IC50 [2] was greater than 10 µM and the inhibition (Plasmodium falciparum) was “inactive”. The IC50 [3] was greater than 10 µM, the IC50 [4] was 7.7 µM and the Activity [5] was “Active”. The IC50 [6] was 1.4 µM, the IC50 [7] was greater than 10 µM and the IC50 [8] was greater than 10 µM. The IC50 [9] was 2.1 µM, the Activity [10] was “Active” and the Activity [11] was “Active”. The IC50 [12] was greater than 10 µM, the IC50 [13] was 2.9 µM and the inhibition (Leishmania major) was “inactive”. For the same compound, the IC50 [14] was 2 µM, the IC50 [15] was greater than 10 µM and the IC50 [16] was greater than 10 µM. It also gave an IC50 (CDK9/cyclin T1) greater than 10 µM, an IC50 [17] of 0.92 µM and an IC50 [18] of 0.066 µM. The IC50 [19] was 1.8 µM, the inhibition [20] was “inactive” and the Activity [21] was “Active”. It also gave an IC50 [22] greater than 10 µM and an IC50 [23] of 0.9 µM.
